Measured values reported in ChEMBL document CHEMBL1125485, “Inhibitors of blood platelet cAMP phosphodiesterase. 2. Structure-activity relationships associated with 1,3-dihydro-2H-imidazo[4,5-b]quinolin-2-ones substituted with functionalized side chains” (J Med Chem, 1992).

Assays:
[1] = test system: Oryctolagus cuniculus; assay: Inhibition of thrombus formation (mean thrombus area) in conscious rabbits at 1.0 mg/kg; format: functional; settings: values are per cent of control
Procedure, shortened: (§1)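 Conscious rabbit ear biolaser model: ruby laser induces microvascular thrombi. Predose mean thrombus area from 10 vessels, then compound given orally as suspension in H2O/Tween 20 and 10 trials repeated 2 h later in the same rabbit; percent inhibition versus predose. At least three rabbits.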

[2] = test system: Canis familiaris; assay: Inhibition of coronary artery occlusion (mean area under flow time curve) in anesthetized dog at 0.01 mg/kg; format: functional; settings: Canis lupus familiaris
Procedure, shortened: (§2)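 Modified Folts-type coronary stenosis-occlusion model of large-vessel thrombosis; read-out mean area under flow-time curve (% seconds) compared with vehicle-treated animals, as percent inhibition of thrombus formation. Five animals.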

[3] = test system: Oryctolagus cuniculus; assay: Inhibition of thrombus formation (mean thrombus area) in conscious rabbits at 0.3 mg/kg; format: functional; settings: values are per cent of control; procedure, shortened: as §1
[4] = test system: Canis familiaris; assay: Inhibition of coronary artery occlusion (mean area under flow time curve) in anesthetized dog at 0.03 mg/kg; format: functional; settings: Canis lupus familiaris; procedure, shortened: as §2
[5] = target: cGMP-dependent 3',5'-cyclic phosphodiesterase (Homo sapiens, UniProt O00408); assay: Inhibition of human platelet PDE by inhibiting cyclic Guanosine monophosphate (cGMP) hydrolysis
[6] = test system: Canis familiaris; assay: Inhibition of coronary artery occlusion (mean area under flow time curve) in anesthetized dog at 0.1 mg/kg; format: functional; settings: Canis lupus familiaris; procedure, shortened: as §2
[7] = test system: Oryctolagus cuniculus; assay: Inhibition of thrombus formation (mean thrombus area) in conscious rabbits at 3.0 mg/kg; format: functional; settings: values are per cent of control; procedure, shortened: as §1
[8] = target: T1, Phosphodiesterase 3 (Homo sapiens, UniProt Q14432+Q13370); assay: Inhibition of human platelet PDE by inhibiting cyclic Adenosine monophosphate (cAMP) hydrolysis
[9] = species on record: Oryctolagus cuniculus; assay: Inhibition of platelet aggregation using collagen as activating agent in rabbit platelet rich plasma (PRP); format: functional
Procedure, shortened: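 Rabbit platelet-rich plasma, aggregation triggered by ADP or collagen after 3 min preincubation of PRP with drug. Single or duplicate determinations, reference agent included.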

[10] = test system: Mustela putorius furo; assay: Change in heart rate (HR)in anesthetized ferrets by intraduodenal dose at 0.3 mg/kg; format: functional; settings: dose 3 mg/kg, in the assay text read “3 mg/kg” for “0.3 mg/kg”
Procedure, shortened: (§3)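 Anesthetized ferrets dosed intraduodenally; heart rate, mean arterial blood pressure and right ventricular contractile force monitored as dose-dependent changes, reported as maximum change (%). Averages from at least three separate experiments.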

[11] = test system: Mustela putorius furo; assay: Change in right ventricular contractile force (RCVF) in anesthetized ferrets by intraduodenal dose at 0.3 mg/kg; format: functional; settings: Heart right ventricle, dose 3 mg/kg, in the assay text read “3 mg/kg” for “0.3 mg/kg”; procedure, shortened: as §3
[12] = test system: Mustela putorius furo; assay: Change in mean arterial blood pressure (MABP) in anesthetized ferrets by intraduodenal dose at 0.3 mg/kg; format: functional, Artery; settings: dose 3 mg/kg, in the assay text read “3 mg/kg” for “0.3 mg/kg”; procedure, shortened: as §3
[13] = test system: Mustela putorius furo; assay: Change in heart rate (HR)in anesthetized ferrets by intraduodenal dose at 10 mg/kg
[14] = test system: Mustela putorius furo; assay: Change in right ventricular contractile force (RCVF) in anesthetized ferrets by intraduodenal dose at 10 mg/kg; settings: Heart right ventricle
[15] = test system: Mustela putorius furo; assay: Change in mean arterial blood pressure (MABP) in anesthetized ferrets by intraduodenal dose at 3 mg/kg; format: functional, Artery; settings: dose 10 mg/kg, in the assay text read “10 mg/kg” for “3 mg/kg”; procedure, shortened: as §3
[16] = species on record: Rattus norvegicus; assay: Oral efficacy in rats using the ex vivo aggregatory protocol; format: functional
Procedure, shortened: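 Rats given compound orally, then ADP-induced platelet aggregation measured ex vivo.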

[17] = Inhibition of human platelet c-AMP phosphodiesterase hydrolysis of cAMP
[18] = species on record: Oryctolagus cuniculus; assay: Inhibition of ADP-induced platelet aggregation in rabbit platelet rich plasma (PRP); format: functional
Procedure, shortened: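 Rabbit platelet-rich plasma, aggregation triggered by ADP or collagen after 3 min preincubation of PRP with drug. […] Single or duplicate determinations, reference agent included.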

[19] = target: T1, Phosphodiesterase 3; assay: Inhibition of human platelet PDE cAMP hydrolysis
[20] = test system: Canis familiaris; assay: Inhibition of coronary artery occlusion (mean area under flow time curve) in anesthetized dog at 0.3 mg/kg; format: functional; settings: Canis lupus familiaris; procedure, shortened: as §2
[21] = test system: Oryctolagus cuniculus; assay: Inhibition of thrombus formation (mean thrombus area) in conscious rabbits at 10.0 mg/kg; format: functional; settings: values are per cent of control; procedure, shortened: as §1

cGMP-dependent 3',5'-cyclic phosphodiesterase, sequence (O00408 whole entry): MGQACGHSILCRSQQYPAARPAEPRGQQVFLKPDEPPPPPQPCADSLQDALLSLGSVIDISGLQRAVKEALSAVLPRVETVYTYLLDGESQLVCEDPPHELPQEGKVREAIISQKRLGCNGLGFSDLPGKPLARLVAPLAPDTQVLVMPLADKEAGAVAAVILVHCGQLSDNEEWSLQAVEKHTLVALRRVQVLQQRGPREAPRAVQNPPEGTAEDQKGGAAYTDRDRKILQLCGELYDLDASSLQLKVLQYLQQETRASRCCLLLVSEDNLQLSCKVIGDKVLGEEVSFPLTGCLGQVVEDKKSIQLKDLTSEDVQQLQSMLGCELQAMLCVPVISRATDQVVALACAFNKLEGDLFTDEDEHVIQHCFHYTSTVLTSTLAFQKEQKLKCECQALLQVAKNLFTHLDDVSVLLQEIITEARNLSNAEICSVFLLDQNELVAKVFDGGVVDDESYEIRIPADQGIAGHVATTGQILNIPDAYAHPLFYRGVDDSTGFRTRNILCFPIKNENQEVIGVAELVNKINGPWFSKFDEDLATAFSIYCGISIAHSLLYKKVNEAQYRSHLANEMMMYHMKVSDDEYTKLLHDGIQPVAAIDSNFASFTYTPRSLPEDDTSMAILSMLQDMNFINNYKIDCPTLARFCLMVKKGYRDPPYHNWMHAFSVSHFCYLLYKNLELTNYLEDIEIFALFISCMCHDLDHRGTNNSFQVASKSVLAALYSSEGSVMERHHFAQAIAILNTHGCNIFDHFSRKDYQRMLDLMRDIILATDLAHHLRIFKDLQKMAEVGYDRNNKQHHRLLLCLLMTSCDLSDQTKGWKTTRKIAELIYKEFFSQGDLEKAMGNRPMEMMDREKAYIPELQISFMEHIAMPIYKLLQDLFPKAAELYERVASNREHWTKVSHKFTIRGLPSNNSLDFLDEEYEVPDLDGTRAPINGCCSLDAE

SMILES | response, % of control at 1 mg/kg [1] | response, % of control at 0.3 mg/kg [3] | inhibition in vivo at 0.03 mg/kg [4] | IC50 [5] | inhibition in vivo at 0.1 mg/kg [6] | response, % of control at 3 mg/kg [7] | IC50 [8] | EC50 [9] | ED50 [16] | also measured
O=C(O)CCCOc1ccc2[nH]c3nc(O)nc-3cc2c1 | 70% | 144% | 115% | 30 µM | 111% | 65% | – | – | – | inhibition in vivo at 0.01 mg/kg [2]: 89%
COC(=O)CCCOc1ccc2nc3[nH]c(=O)[nH]c3cc2c1 | 74% | 145% | 109% | > 100 µM | 120% | 78% | 0.4 µM | 0.02 µM | – | inhibition in vivo at 0.01 mg/kg [2]: 78%
O=c1[nH]c2cc3cc(OCCCCS(=O)(=O)c4ccccc4)ccc3nc2[nH]1 | 74% | 137% | 115% | > 100 µM | – | 62% | 0.001 µM | – | – | HR [10]: 13%; RVCF [11]: 16%; MABP [12]: -9%; HR [13]: 31%; RVCF [14]: 39%; MABP [15]: -11%
COC(=O)/C=C/C=C/c1ccc2[nH]c3nc(O)nc-3cc2c1 | – | – | – | – | – | – | – | 0.67 µM | 10 mg/kg | IC50 [17]: 0.09 µM
CCOC(=O)/C=C/c1ccc2[nH]c3nc(O)nc-3cc2c1 | – | – | – | – | – | – | – | 0.28 µM | – | IC50 [17]: 1 µM
CN(C)C(=O)CCCOc1ccc2[nH]c3nc(O)nc-3cc2c1 | – | – | – | – | – | – | 0.04 µM | 0.95 µM | > 10 mg/kg | EC50 [18]: 4.77 µM
Cn1c(O)nc2nc3ccc(OCCCC(=O)NC4CCCCC4)cc3cc21 | – | – | – | > 100 µM | – | – | – | 0.02 µM | – | IC50 [19]: 0.7 µM
CN(C(=O)CCCOc1ccc2nc3[nH]c(=O)[nH]c3cc2c1)C1CCCCC1 | 65% | 97% | 115% | 6 µM | – | – | 0.002 µM | 0.002 µM | 2.9 mg/kg | inhibition in vivo at 0.3 mg/kg [20]: > 120%
O=C1CN2Cc3c(ccc(Cl)c3Cl)N=C2N1 [ANAGRELIDE] | 98% | – | 72% | – | 106% | 68% | – | – | – | inhibition in vivo at 0.3 mg/kg [20]: 117%; response, % of control at 10 mg/kg [21]: 49%
